Bioassay records: PubChem BioAssay, The Scripps Research Institute Molecular Screening Center
TAAR1 antag = antagonists of human TAAR1; 360,000 compounds, 1.5% hits; Q96RJ0; AID 624466; CHO RD-HGA16 TAAR1, Fluo-8 calcium fluorescence, antagonist; inhibition, % at 3 µM;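 active = inhibition above a per-plate cutoff, the mean inhibition of test compounds on that plate plus 3 SD, cut at about 49% in these data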;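 note: 0% = DMSO plus EC80 beta-PEA response and 100% = DMSO alone without agonist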
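test system = CHO RD-HGA16 cells bearing hTAAR1 | replication = singlicate | controls = DMSO-only wells and EC80 β-PEA-stimulated wells | reagent = EC80 β-phenethylamine stimulus | read-out basis = percent inhibition of PEA-evoked calcium signal, max/basal emission ratio | schedule = seeding 17-24 h prior, 75-min 37 °C, 30-min RT dye loading | signal = kinetic Fluo-8 calcium fluorescence measurement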
OX1R antag-1 = blocks the human orexin 1 receptor | O43613 | CHO/OX1R cells, Fluo-8 calcium fluorescence, orexin A | inhibition, % at 5 µM | 330,000 compounds, 0.43% hits | AID 434989;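 active = inhibition above its plate's threshold, mean inhibition of all tested compounds on the plate plus 3 SD, cut at about 37% in these data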;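 note: 0% = orexin A challenge wells and 100% = SB-334867-A antagonist wells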
Target sequence (O43613 whole entry, looked up): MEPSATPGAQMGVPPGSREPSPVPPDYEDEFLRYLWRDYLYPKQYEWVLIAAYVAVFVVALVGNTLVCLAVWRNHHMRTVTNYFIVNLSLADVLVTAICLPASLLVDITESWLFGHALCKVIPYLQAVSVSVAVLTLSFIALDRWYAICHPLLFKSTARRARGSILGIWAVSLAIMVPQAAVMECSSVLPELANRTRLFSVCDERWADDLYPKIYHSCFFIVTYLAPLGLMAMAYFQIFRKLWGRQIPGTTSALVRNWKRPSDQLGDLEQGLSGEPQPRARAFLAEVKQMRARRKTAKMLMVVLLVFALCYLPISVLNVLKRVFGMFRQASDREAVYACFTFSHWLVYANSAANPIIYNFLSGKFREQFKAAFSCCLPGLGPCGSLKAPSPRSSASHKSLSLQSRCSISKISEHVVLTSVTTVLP
CHO parental Ca = counter-screen: ATP calcium response change in parental CHO cells | parental CHO-K1, ATP-induced calcium, Fluo-8 fluorescence | inhibition, % at 5.6 µM | 330,000 compounds, 0.63% hits;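 active = inhibition above that plate's mean sample inhibition plus 3 SD, cut at about 26% in these data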;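 note: 0% = ATP-challenged DMSO wells and 100% = DMSO wells without ATP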
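Material – parental CHO cells · Reagent – ATP stimulus · Compound – single nominal dose of 5.6 µM per compound · Detection – Fluo-8 fluorescence · Read-out basis – percent inhibition of calcium signal · Controls – ATP-challenged DMSO wells low, unchallenged DMSO wells high · Repeats – no replicates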
TAAR1 ag = human TAAR1 agonism; Q96RJ0; CHO RD-HGA16 TAAR1, Fluo-8 calcium fluorescence; vehicle wells 0%, saturating PEA agonist 100%; activation, % at 3 µM; 360,000 compounds, 0.99% hits; AID 624467;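 active = activation above the mean activation of all test compounds in the run plus 3 SD, cut at about 38% in these data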
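test system = CHO RD-HGA16 cells carrying human TAAR1 plus Gα16 | schedule = 17-24 h seeding, 75 min 37 °C dye, 30 min RT | compound dosing = 3 µM single concentration | control set = DMSO and PEA EC100 | replicates = n 1 | signal = Fluo-8 fluorescence, 5 s baseline then 140 s kinetic read | measure = percent activation vs PEA EC100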
GalR3 antagonist = antagonists of human GalR3 | O60755 | HEK293 GalR3-CNG cAMP membrane potential fluorescence; galR3 body fused to GalR1 C-terminus | inhibition, % at 3 µM | 360,000 compounds, 0.44% hits;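 active = inhibition above the screen-wide average plus 3 SD, cut at about 13% in these data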;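 note: forskolin and galanin both at EC90 stimulate the cells; cAMP rise reported by CNG channel membrane potential dye signal; 0% = forskolin plus galanin with DMSO and 100% = forskolin alone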
Target sequence (O60755 1-299 limits assumed): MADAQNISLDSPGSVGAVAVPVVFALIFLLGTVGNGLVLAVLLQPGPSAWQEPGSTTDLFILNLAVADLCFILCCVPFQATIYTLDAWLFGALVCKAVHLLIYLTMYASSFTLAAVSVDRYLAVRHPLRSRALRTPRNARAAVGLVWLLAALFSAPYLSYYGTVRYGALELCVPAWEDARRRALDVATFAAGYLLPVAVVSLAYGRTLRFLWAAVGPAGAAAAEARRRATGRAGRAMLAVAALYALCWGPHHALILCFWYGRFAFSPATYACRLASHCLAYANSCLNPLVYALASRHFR
OX1R antag-2 = antagonists of human orexin 1 receptor (OX1R); O43613; OX1R-expressing cells, FRET antagonist read-out; inhibition, % at 6.6 µM; 330,000 compounds, 1.8% hits; AID 485270; in the data active = inhibition mostly above about 38%, no sharp cut-off; inactive = mostly below about 40%;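 note: 0% = agonist challenge alone and 100% = reference antagonist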
nonsel antag count = counter-screen for TAAR1 antagonists: nonselective antagonists. 2,400 compounds, 77% hits. inhibition, % at 3 µM. counterscreen cell line, calcium fluorescence, antagonist mode. shares compounds with TAAR1 antag. AID 651780; in the data active = inhibition above about 22%;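 note: CHO-Ga16 host cells stimulated with ATP at an EC80 level; 0% = agonist EC80 plus vehicle and 100% = vehicle without agonist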
TAAR1 antag conf = human TAAR1 antagonism, confirmed; shares compounds with TAAR1 antag; inhibition, % at 3 µM; TAAR1-expressing cells, fluorescence antagonist read-out; 2,400 compounds, 40% hits; in the data active = inhibition above about 49%;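 note: CHO-Ga16 host cells challenged with agonist PEA near its EC80; 0% = agonist at EC80 plus vehicle and 100% = vehicle with no agonist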
Ga16 nonsel ag = nonselective Ga16 agonist in TAAR1 antagonist counter-screen. activation, % at 3 µM. Ga16-expressing cells, calcium fluorescence, agonist counterscreen. AID 651953. shares compounds with TAAR1 antag. 2,400 compounds, 18% hits; in the data active = activation above about 12%;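 note: 0% = vehicle wells and 100% = saturating stimulus response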
TAAR1 ag count = activates human TAAR1 in antagonist counter-screen. hTAAR1 cell line, fluorescence activation, agonist mode. shares compounds with TAAR1 antag. activation, % at 3 µM. AID 651955. 2,400 compounds, 2% hits; in the data active = activation above about 37%;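 note: CHO cells stably expressing TAAR1 with calcium dye readout; 0% = DMSO vehicle and 100% = full agonist response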
* = called active by the depositor; . = no result given. Hits are enriched below; roughly 4.3% of the tested compounds scored in any of these assays.

SMILES	TAAR1 antag	OX1R antag-1	CHO parental Ca	TAAR1 ag	GalR3 antagonist	OX1R antag-2	nonsel antag count	TAAR1 antag conf	Ga16 nonsel ag	TAAR1 ag count
NC(=O)c1nsc(C(=O)N(c2ccccc2)C(C(=O)NCc2ccc(F)cc2)c2ccc(O)cc2)c1N (stereo not drawn)	74*	24	26	30	-5	42	38*	64*	14*	19
CCC(C(=O)OCC(=O)Nc1ccc(SC(F)F)cc1)c1ccccc1 (stereo not drawn)	63*	.	.	2	-4	.	39*	53*	3	7
CCCCN(Cc1cc2cc(OC)ccc2[nH]c1=O)S(=O)(=O)c1ccc(C)cc1	77*	-13	-14	5	7	5	14	48	7	22
CCOc1cc(CNCCO)cc(Br)c1OCc1ccccc1	-10	8	-7	23	-14	15	.	.	.	.
COCCN(C(=O)COC(=O)C12CC3CC(CC(O)(C3)C1)C2)c1c(N)n(Cc2ccccc2)c(=O)[nH]c1=O	-10	.	.	2	-8	.	.	.	.	.
O=C(NCc1ccco1)c1cc(-c2cccs2)nc2ccccc12	62*	-7	-18	12	0	22	27*	42	6	3
Nc1ncnc2nc(N3CCN(C(=O)c4ccccc4)CC3)[nH]c12	102*	-20	-5	-6	-3	15	6	4	4	4
O=C(/C=C1\C(=O)Nc2ccccc21)/C=C1\C(=O)Nc2ccccc21	60*	.	.	34	-6	.	35*	36	8	24
O=C(CCc1nc2ccccc2c(=O)[nH]1)N1CCN(S(=O)(=O)c2ccc(Cl)c(C(F)(F)F)c2)CC1	62*	-14	-3	17	3	19	39*	50*	16*	14
COc1cccc(NC(=O)CSC2=NN3CCCC(=O)N=C3S2)c1	104*	-24	-22	3	-4	23	2	6	5	5
N#Cc1ccc(C(C(=O)NC2CCCCC2)n2c(=O)c(-c3ccccc3)nc3ccccc32)cc1 (stereo not drawn)	-30	.	.	0	-7	.	.	.	.	.
CC1CC(C)(C)CC2(C1)NC(=O)N(CC(=O)N1CCN(S(=O)(=O)c3ccc(F)c(F)c3F)CC1)C2=O (stereo not drawn)	-17	.	.	-4	-2	.	.	.	.	.
O=C(Nc1ccc(-c2csc(Nc3ccccc3)n2)cc1)c1ccccc1	74*	-20	15	6	-7	55	26*	53*	5	6
O=C(CNc1cc(S(=O)(=O)N2CCOCC2)ccc1NCC1CCCO1)Nc1ccc(C(F)(F)F)cc1 (stereo not drawn)	-41	-18	-10	0	-1	16	.	.	.	.
Cc1cc(OCC(=O)Nc2ccc(N3CCN(C(=O)c4ccco4)CC3)cc2)cc(C)c1Cl	86*	-5	-13	34	-9	5	51*	71*	18*	18
CCC(=O)Nc1ccc(-c2nnc(-c3ccccc3)o2)cc1	0	-10	0	5	1	16	.	.	.	.
Nc1nc(-c2ccc(F)cc2)cc(C(F)(F)F)n1	-4	3	5	0	-5	5	.	.	.	.
Cc1ccc(-c2cc(C(=O)Nc3c(C)n(C)n(-c4ccccc4)c3=O)c3ccccc3n2)cc1	49*	-17	-27	10	-5	7	30*	40	6	3
Oc1[nH]c(=S)sc1C=C1N=c2ccccc2=N1	-12	4	4	-1	-5	20	.	.	.	.
COc1cccc(N2C(=O)C3ON(c4ccccc4)C(c4cccs4)C3C2=O)c1 (stereo not drawn)	54*	-17	-12	2	0	26	24*	41	7	8
CCOC(=O)c1c(C)[nH]c(C)c1S(=O)(=O)N1CCN(c2cccc(C)c2)C(C)C1 (stereo not drawn)	-26	-9	-19	-3	-1	1	.	.	.	.
CCn1c(SCC(=O)Nc2ccccc2N2CCCCC2)nc2c1c(=O)n(C)c(=O)n2C	55*	-29	-11	13	-1	21	27*	47	10	10
CSCC[C@H](NC(=O)OC(C)(C)C)C(=O)N1CCC(C(=O)NCC(=O)Nc2ccc(C)cc2)CC1	-8	-10	0	3	-3	8	.	.	.	.
NC(=O)c1nsc(C(=O)N(c2ccccc2)C(C(=O)NC2CCCCC2)c2ccc(O)cc2)c1N (stereo not drawn)	64*	-6	-10	6	-7	7	25*	40	6	8
O=C(Nc1ccccc1)Nc1ccc(Nc2ccccc2)cc1	15	-14	-9	21	-5	13	.	.	.	.
SMILES	TAAR1 antag	OX1R antag-1	CHO parental Ca	TAAR1 ag	GalR3 antagonist	OX1R antag-2	nonsel antag count	TAAR1 antag conf	Ga16 nonsel ag	TAAR1 ag count
N#Cc1nc(COc2ccc(Cl)cc2)oc1NCc1ccc2c(c1)OCO2	50*	-2	-7	8	-11	30	22*	17	0	-1
CCC(C)Nc1nc2c(c(=O)n(C)c(=O)n2C)n1Cc1ccc(Cl)cc1 (stereo not drawn)	-16	-36	-20	5	1	17	.	.	.	.
FC(F)(F)c1cnc(N2CCN(C(=S)NCc3ccccc3)CC2)c(Cl)c1	4	8	-15	6	-3	14	.	.	.	.
CC(C)=CCC/C(C)=C/CN1C(=O)N(c2ccc(F)cc2)[C@H]2C[C@@H](c3ccccc3)[C@@H](C)[C@@H](C(=O)N3CCOCC3)C[C@H]21	65*	.	.	2	-4	.	35*	59*	1	1
CCOc1ccc(C(C(=O)NCC2CCCO2)N(CCc2cccc(C)c2)C(=O)c2snc(C(N)=O)c2N)cc1 (stereo not drawn)	67*	.	.	28	-10	.	34*	53*	16*	39*
CC(Oc1ccccc1)c1ccnc2nc(N3CCOCC3)nn12 (stereo not drawn)	7	-15	-9	4	-4	7	.	.	.	.
CCCc1nc2c3ccccc3ccn2c1CC(C)(C)C	-27	.	.	-2	-3	.	.	.	.	.
Cc1ncc(CO)c2c1Oc1nc(-c3ccccc3)nc(SCC(=O)N(C)c3ccccc3)c1C2	62*	7	-13	8	-3	16	27*	46	6	7
O=S(=O)(c1ccccc1)N(CC(F)(F)F)c1ccc(C(O)(C(F)(F)F)C(F)(F)F)cc1	20	.	.	5	-1	.	.	.	.	.
